Activity calls are given as the source filed them. No cut-off for these calls is given here.
Experiments:
[1] = target: Dopamine receptor; assay: Binding affinity for dopamine receptor in rat striatal membrane using [3H]haloperidol as radioligand; format: cell membranes, Striatum
Outline: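 Nonspecific binding defined with (+)-butaclamol at 0.1 μM final. IC50 fitted by nonlinear curve fit from four or five concentrations in triplicate.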

[2] = organism: Mus musculus; assay: Ability to inhibit locomotor activity using ataxia test.; format: functional; conditions: read-out: MED
Outline: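 Male Swiss–Webster mice (20–30 g, unfasted), nine per dose in groups of three, dosed ip in 0.2% methocel (dose as parent compound) 1 h before testing. Ataxia was scored first on an inverted screen over 60 s as % of mice falling. […] ED50 from at least three doses.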

[3] = tested on: Rattus norvegicus; assay: Suppression of conditional avoidance after peroral administration; format: functional; conditions: po
Outline: (§1)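 Fasted male Wistar rats (150–250 g) were trained to jump to a platform at a buzzer to avoid grid shock (1.1 mA/s). After oral dosing they were tested every 20 min for 6 h over 19 trials, 10 rats per dose, each rat used once. Peak effect was the mean of the four consecutive trials with the largest effect, computed from response latency. ED50 read graphically from at least three doses.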

[4] = Compound was tested for inhibition of extrapyramidal side effect test in cebus monkey; format: functional; conditions: read-out: MED
Outline: (§2)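 Groups of three to six were then dosed by gavage and observed hourly for 6–8 h for dystonia or dyskinesia. Any unequivocal sign counted as a positive response. Minimal effective dose was determined in at least three animals.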

[5] = tested on: Mus musculus; assay: Compound was tested for inhibition of apomorphine-induced climbing in mice after intraperitoneal administration; format: functional; conditions: ip
Outline: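 Male Swiss–Webster mice (25–35 g), ten per dose, acclimated 30 min in cylindrical cages, dosed ip, then given apomorphine 3 mg/kg sc 1 h later. Climbing scored in 30-s tests every 5 min for 30 min, starting 15 min after apomorphine. At least three doses; ED50 by nonlinear regression.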

[6] = tested on: Rattus norvegicus; assay: The compound was tested for inhibition of conditional avoid in rats after peroral administration; format: functional; conditions: po; outline: as §1
[7] = Inhibition of sidman avoid in squirrel monkeys after peroral administration; format: functional; conditions: po
Outline: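 Mature squirrel monkeys, trained on a modified Sidman avoidance lever schedule, were dosed orally and tested in 6-h sessions. Inhibition was expressed as % of each animal's own nondrug responding. At least three doses were given to four animals, with sessions at least 1 week apart. ED50 from nonlinear regression.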

[8] = organism: Rattus norvegicus; assay: Compound was tested for its potential to produce clonic seizures in rats; + indicates compound is causing seizures; format: functional, organism-based
Outline: (§3)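 Any sign of seizure marked the compound as seizure-causing; the outcome was not quantified.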

[9] = Binding affinity against […] in rat striatal membrane using [3H]haloperidol
[10] = organism: Rattus norvegicus; assay: Compound was tested for its potential to produce clonic seizures in rats; + indicates that they are causing seizures; format: functional, organism-based; outline: as §3
[11] = target: Adenylate cyclase; assay: The compound was tested for adenylate cyclase activity in rat corpus striatum; format: tissue-based
Outline: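 Striatal homogenates from male Long–Evans rats (200–300 g). Test substance concentration varied with dopamine held at 20 μM. Cyclic AMP formed was measured by radioimmunoassay, in triplicate.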

[12] = tested on: Rattus norvegicus; assay: Compound was tested for serum prolactin assay method in rats at 1 mg/kg dose after peroral administration; format: functional; conditions: route oral
Outline: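 Seven-week-old male Sprague–Dawley rats, five per group, were dosed orally and killed by decapitation 1 h later. Serum prolactin from trunk blood was measured by radioimmunoassay with [125I]-PRL and expressed as % of control (mean ± SEM).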

[13] = tested on: Rattus norvegicus; assay: Antagonized affect on the accumulation of the brain dopamine induced by butyrolactone (GBL) at 10 mg/kg after intraperitoneal administration; format: functional; set-up: scale not given: the % may be the effect or the level left
[14] = target: Beta-1 adrenergic receptor (Rattus norvegicus, UniProt P18090); assay: Binding affinity against beta-1 adrenergic receptor in rat brain using [3H]DHA; format: tissue-based
Outline: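 β1 binding was run on rat cerebral cortex membranes from male Long–Evans rats (150–250 g) with [3H]dihydroalprenolol at 0.5 nM final. Nonspecific binding was defined with (−)-alprenolol at 1 μM final. IC50 from four or five concentrations by nonlinear curve fit.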

[15] = target: T1, Beta-2 adrenergic receptor (Rattus norvegicus, UniProt P10608); assay: (§4) Binding affinity against beta-2 adrenergic receptor in rat brain using [3H]DHA; format: tissue-based
Outline: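 β2 sites in rat cerebellum membranes (male Long-Evans, 150–250 g) with [3H]dihydroalprenolol at 0.5 nM final. (-)-Alprenolol at 1 μM final defined the reference. IC50 from four or five concentrations by nonlinear curve fit.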

[16] = tested on: Rattus norvegicus; assay: Compound was tested for its affect on the accumulation of the dopamine metabolite homovanillic acid (HAV) in the rat striatum at 1 mg/kg dose after peroral administration; format: functional; conditions: route oral
Outline: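 Male Long–Evans rats were dosed orally and decapitated 2 h later. Striatal HVA was isolated on Sephadex G-10 and measured spectrofluorometrically, expressed as % control ± SEM.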

[17] = target: T1, Beta-2 adrenergic receptor; assay: as §4; format: tissue-based; remark: listed apart in the source
Outline: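 β2 binding on rat cerebellum membranes (male Long–Evans rats, 150–250 g) with [3H]dihydroalprenolol, 0.5 nM final. Nonspecific binding defined with (-)-alprenolol, 1 μM final. IC50 from four or five concentrations by nonlinear curve fit.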

[18] = Extrapyramidal side effect test in cebus monkey; format: functional; conditions: read-out: MED; outline: as §2
[19] = tested on: Canis familiaris; assay: Compound was tested for inhibition of emesis test in dogs administered perorally; antiemetic; format: functional, organism-based; conditions: Canis lupus familiaris
[20] = tested on: Mus musculus; assay: Compound was tested for inhibition of locomotor activity and ataxia in mice after intraperitoneal administration; format: functional; conditions: ip
Outline: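 Unfasted male Swiss–Webster mice (20–30 g), nine per dose in groups of three, given compound ip in 0.2% methocel 1 h before testing. Ataxia assessed by 60-s inverted screen test, then photocell actophotometer locomotion recorded over 60 min as percent inhibition versus vehicle. At least three doses.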

[21] = tested on: Rattus norvegicus; assay: Compound was tested for inhibition of conditional avoid in rats after peroral administration; format: functional; conditions: po
Outline: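 Fasted male Wistar rats (150–250 g) trained to jump to a platform at a buzzer to avoid grid shock (1.1 mA/s). After oral dosing, tested every 20 min for 6 h over 19 trials, 10 rats per dose. Peak effect from four consecutive trials using response latency. ED50 read graphically from at least three doses.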

[22] = Compound was tested for inhibition of sidman avoid in squirrel monkeys after peroral administration; conditions: Saimiri, po
[23] = tested on: Rattus norvegicus; assay: Antagonized affect on the accumulation of the brain dopamine induced by butyrolactone (GBL) at 5 mg/kg after intraperitoneal administration; format: functional; set-up: scale not given: the % may be the effect or the level left

T1 sequence (P10608 whole entry): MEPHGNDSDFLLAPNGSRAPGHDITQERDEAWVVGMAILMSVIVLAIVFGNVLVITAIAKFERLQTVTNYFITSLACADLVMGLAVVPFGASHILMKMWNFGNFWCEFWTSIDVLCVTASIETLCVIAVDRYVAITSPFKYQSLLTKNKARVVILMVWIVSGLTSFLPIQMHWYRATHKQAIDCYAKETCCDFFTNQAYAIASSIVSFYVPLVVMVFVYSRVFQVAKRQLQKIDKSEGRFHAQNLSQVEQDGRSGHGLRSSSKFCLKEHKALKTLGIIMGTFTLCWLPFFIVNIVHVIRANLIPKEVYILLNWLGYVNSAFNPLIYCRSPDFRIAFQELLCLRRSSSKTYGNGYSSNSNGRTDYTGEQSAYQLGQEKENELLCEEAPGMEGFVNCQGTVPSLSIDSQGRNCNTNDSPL
Sequence of Beta-1 adrenergic receptor (P18090 whole entry): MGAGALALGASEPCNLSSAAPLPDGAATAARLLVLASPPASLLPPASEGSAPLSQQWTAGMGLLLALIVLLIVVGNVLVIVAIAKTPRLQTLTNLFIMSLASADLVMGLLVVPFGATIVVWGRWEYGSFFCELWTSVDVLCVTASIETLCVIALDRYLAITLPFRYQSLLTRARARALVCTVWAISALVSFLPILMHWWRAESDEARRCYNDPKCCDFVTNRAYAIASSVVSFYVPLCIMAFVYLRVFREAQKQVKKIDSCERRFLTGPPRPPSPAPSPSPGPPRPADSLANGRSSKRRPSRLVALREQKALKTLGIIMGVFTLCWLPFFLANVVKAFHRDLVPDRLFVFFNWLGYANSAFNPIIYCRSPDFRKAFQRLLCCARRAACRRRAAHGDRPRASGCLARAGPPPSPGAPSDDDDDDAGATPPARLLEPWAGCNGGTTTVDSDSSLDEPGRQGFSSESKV

Structure (SMILES)	IC50 [1] [µM]	minimal effective dose [2] [mg/kg]	ED50 [3] [mg/kg]	other results
Cc1nn(C)c(N(C)C(=O)CNCCCN2CCCCC2C)c1C(=O)c1ccccc1F (stereo not given)	> 10	> 100	> 100	
Cc1nn(C)c(NC(=O)CN2CCC(c3ccccc3)CC2)c1C(=O)c1ccccc1F	> 10	30	100	
CSc1ccc2c(c1)N(CCC1CCCCN1C)c1ccccc1S2 (stereo not given) [THIORIDAZINE]				minimal effective dose [4]: 2.5 mg/kg; ED50 [5]: 3.4 mg/kg; ED50 [6]: 5.8 mg/kg; ED50 [7]: 4.3 mg/kg
Cc1nn(C)c(N(C)C(=O)C(F)(F)F)c1C(=O)c1ccccc1F		> 100		Clonic seizures [8]: causing seizures
CC(=O)Nc1c(C(=O)c2ccccc2F)c(C)nn1C		30		Clonic seizures [8]: causing seizures
Cc1nn(C)c(NC(=O)C(C)(C)N2CCCC2)c1C(=O)c1ccccc1F	> 10	> 100	> 56	
Cc1nn(C)c(NC(=O)CNCCCN(C)C)c1C(=O)c1ccccc1F	> 10	80	56	
Cc1nn(C)c(NC(=O)CNCCCNC(C)(C)C)c1C(=O)c1ccccc1F		30	46	IC50 [9]: > 10 µM
Cc1nn(C)c(NC(=O)CCN2CCCC2)c1C(=O)c1ccccc1F	> 10	100	15	
Cc1nn(C)c(NC(=O)CNCCCN2CCCCC2)c1C(=O)c1ccccc1F	> 10	100	16	
Cc1nn(C)c(NC(=O)CNCCCN2CCCC(C)C2)c1C(=O)c1ccccc1F (stereo not given)	> 10	100	100	
Cc1nn(C)c(NC(=O)CN(C)CCCN2CCCCC2C)c1C(=O)c1ccccc1F (stereo not given)	> 10	30	21	
Cc1nn(C)c(NC(=O)C(Cl)Cl)c1C(=O)c1ccccc1F		30		Clonic seizures [10]: causing seizures
OCCN1CCN(CCCN2c3ccccc3Sc3ccc(C(F)(F)F)cc32)CC1 [FLUPHENAZINE]				IC50 [11]: 0.08 µM
CNc1c(C(=O)c2ccccc2F)c(C)nn1C		30		Clonic seizures [8]: causing seizures
CC(C)C[C@H]1C(=O)N2CCC[C@H]2[C@]2(O)O[C@](NC(=O)[C@@H]3C=C4c5cccc6[nH]c(Br)c(c56)C[C@H]4N(C)C3)(C(C)C)C(=O)N12 [BROMOCRIPTINE]				Control [12]: 32.7%; Control [13]: 82.4%
Cc1nn(C)c(NC(=O)C(F)(F)F)c1C(=O)c1ccccc1F		< 10		Clonic seizures [8]: causing seizures
O=C(CCCN1CCC(O)(c2ccc(Cl)cc2)CC1)c1ccc(F)cc1 [HALOPERIDOL]				IC50 [14]: > 10 µM; IC50 [15]: > 10 µM; Control [16]: 348.9%; Control [12]: 224%
Cc1nn(C)c(NC(=O)CN2CCCCC2)c1C(=O)c1ccccc1F	> 10	30	> 100	
Cc1nn(C)c(N(C)S(C)(=O)=O)c1C(=O)c1ccccc1F		> 90		Clonic seizures [8]: causing seizures
Cc1nn(C)c(NC(=O)CN2CCC3(CC2)C(=O)NCN3c2ccccc2)c1C(=O)c1ccccc1F	> 10	100	15.5	
Cc1nn(C)c(NC(=O)CNCCN2CCCCC2)c1C(=O)c1ccccc1F	> 10	30	38	
Cc1nn(C)c(NC(=O)C(C)N2CCCC2)c1C(=O)c1ccccc1F (stereo not given)	> 10	100	> 100	
Cc1nn(C)c(NC(=O)CNCCN(C(C)C)C(C)C)c1C(=O)c1ccccc1F	> 10	100	71	
CN1CCN(C2=Nc3cc(Cl)ccc3Nc3ccccc32)CC1 [CLOZAPINE]				IC50 [17]: > 10 µM; minimal effective dose [18]: > 30 mg/kg; MED [19]: Active; ED50 [5]: 10 mg/kg; ED50 [20]: 5.65 mg/kg; ED50 [21]: 22 mg/kg; ED50 [22]: 4.1 mg/kg
Cc1nn(C)c(NC(=O)CN2CCCC2)c1C(=O)c1ccccc1F	> 10	30	48	
Cc1nn(C)c(NC(=O)CNCCCN2CCC(C)CC2)c1C(=O)c1ccccc1F	> 10	100		
CN1CCc2cccc3c2[C@H]1Cc1ccc(O)c(O)c1-3 [APOMORPHINE]				Control [23]: 75%
CCCNc1c(C(=O)c2ccccc2F)c(C)nn1C		< 10		Clonic seizures [8]: causing seizures
